Results published in ChEMBL document CHEMBL5724801, “EUbOPEN Chemogenomics Library - Multiplex” (2024).
Several values for one entry are separate records, joined by “and”; a condition that tells them apart may be missing. Equal values may be shown once.

System: HEK-293T
Experiment: Multiplex assay against HEK293T
Assay type: toxicity, cell-based
Details: human
In short: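 Per cents of healthy-nucleus cells form the tubulin, mitochondrial-mass and membrane-permeability phenotype values. Live cells were stained at seeding with Hoechst33342, BioTracker Green Microtubule Cytoskeleton Dye, MitoTracker Red and Annexin V Alexa Fluor 680. After compound addition they were imaged on a CQ1 microscope at 37°C and 5% CO2, and CellPathfinder machine-learning gating split them into Hoechst high-intensity objects or normal cells, normal cells into healthy, pyknosed or fragmented nuclei, and pyknosed cells into mitotic or apoptotic.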

[1] = 12 h, 1 µM, compound concentration 1 uM
[2] = 12 h, 10 µM, compound concentration 10 uM
[3] = 24 h, 1 µM, compound concentration 1 uM
[4] = 24 h, 10 µM, compound concentration 10 uM
[5] = 48 h, 1 µM, compound concentration 1 uM
[6] = 48 h, 10 µM, compound concentration 10 uM

CCn1cnc2c(-c3ccc(F)c(-c4ccc(S(=O)(=O)CC)cc4OC)c3)cnnc21 [DARIGABAT]
Population Apoptotic (%) [1]: 11.84% and 26.37% | Population Fragmented Nuclei (%) [1]: 2.08% and 6.03% | Population Healthy Nuclei (%) [1]: 45.14% and 15.52% | Population Hoechst High Intensity Objects (%) [1]: 0.69% and 0% | Population Membrane Permeable-Phenotype (%) [1]: 1.54% and 0% | Population Mitochondria Different-Phenotype (%) [1]: 30.77% and 11.11% | Population Mitotic Cells (%) [1]: 88.16% and 73.63% | Population Normal (%) [1]: 99.31% and 100% | Population Pyknosed Nuclei (%) [1]: 52.78% and 78.45% | Population Tubulin-Different-Phenotype (%) [1]: 7.69% and 16.67% | Total Cell Count [1]: 290 and 116 | Population Apoptotic (%) [2]: 21.29% and 10% | Population Fragmented Nuclei (%) [2]: 1.32% and 0.75% | Population Hoechst High Intensity Objects (%) [2]: 0.44% and 0% | Population Membrane Permeable-Phenotype (%) [2]: 0% | Population Mitochondria Different-Phenotype (%) [2]: 28.57% and 46.15% | Population Mitotic Cells (%) [2]: 78.71% and 90% | Population Normal (%) [2]: 99.56% and 100% | Population Pyknosed Nuclei (%) [2]: 67.98% and 89.55% | Population Tubulin-Different-Phenotype (%) [2]: 40% and 69.23% | Total Cell Count [2]: 229 and 134 | Population Apoptotic (%) [3]: 18.67% and 32.22% | Population Fragmented Nuclei (%) [3]: 2.2% and 5.36% | Population Hoechst High Intensity Objects (%) [3]: 0.22% and 1.75% | Population Membrane Permeable-Phenotype (%) [3]: 1.8% and 0% | Population Mitochondria Different-Phenotype (%) [3]: 24.46% and 31.25% | Population Mitotic Cells (%) [3]: 81.33% and 67.78% | Population Normal (%) [3]: 99.78% and 98.25% | Population Pyknosed Nuclei (%) [3]: 36.56% and 80.36% | Population Tubulin-Different-Phenotype (%) [3]: 17.63% and 6.25% | Population Apoptotic (%) [4]: 40.69% and 29.17% | Population Fragmented Nuclei (%) [4]: 0.43% and 1.46% | Population Hoechst High Intensity Objects (%) [4]: 0.86% and 0% | Population Membrane Permeable-Phenotype (%) [4]: 0% and 6.67% | Population Mitochondria Different-Phenotype (%) [4]: 61.9% and 46.67% | Population Mitotic Cells (%) [4]: 59.31% and 70.83% | Population Normal (%) [4]: 99.14% and 100% | Population Pyknosed Nuclei (%) [4]: 63.04% and 87.59% | Total Cell Count [4]: 232 and 137 | Population Apoptotic (%) [5]: 12.68% and 27.16% | Population Fragmented Nuclei (%) [5]: 3.42% and 2.05% | Population Healthy Nuclei (%) [5]: 77.19% and 42.47% | Population Hoechst High Intensity Objects (%) [5]: 0% | Population Membrane Permeable-Phenotype (%) [5]: 3.54% and 1.61% | Population Mitochondria Different-Phenotype (%) [5]: 36.28% and 61.29% | Population Mitotic Cells (%) [5]: 87.32% and 72.84% | Population Normal (%) [5]: 100% | Population Pyknosed Nuclei (%) [5]: 19.4% and 55.48% | Population Apoptotic (%) [6]: 55.34% and 39.62% | Population Fragmented Nuclei (%) [6]: 1.71% and 3.1% | Population Hoechst High Intensity Objects (%) [6]: 0.34% and 0% | Population Membrane Permeable-Phenotype (%) [6]: 1.08% and 0% | Population Mitochondria Different-Phenotype (%) [6]: 92.97% and 73.68% | Population Mitotic Cells (%) [6]: 44.66% and 60.38% | Population Normal (%) [6]: 99.66% and 100% | Population Pyknosed Nuclei (%) [6]: 35.15% and 82.17% | Total Cell Count [6]: 294 and 129

O=C(NCCO)c1cccc(-c2cc(Nc3ccc(OC(F)(F)F)cc3)ncn2)c1
Population Apoptotic (%) [1]: 27% and 40% | Population Fragmented Nuclei (%) [1]: 7% and 4% | Population Healthy Nuclei (%) [1]: 78% and 77% | Population Hoechst High Intensity Objects (%) [1]: 8% and 6% | Population Membrane Permeable-Phenotype (%) [1]: 0% | Population Mitochondria Different-Phenotype (%) [1]: 47% and 60% | Population Mitotic Cells (%) [1]: 72% and 59% | Population Normal (%) [1]: 91% and 93% | Population Pyknosed Nuclei (%) [1]: 13% and 17% | Population Tubulin-Different-Phenotype (%) [1]: 23% and 16% | Total Cell Count [1]: 409 and 262 | Population Apoptotic (%) [2]: 55% and 63% | Population Fragmented Nuclei (%) [2]: 6% and 5% | Population Healthy Nuclei (%) [2]: 76% and 73% | Population Hoechst High Intensity Objects (%) [2]: 10% and 12% | Population Membrane Permeable-Phenotype (%) [2]: 0% | Population Mitochondria Different-Phenotype (%) [2]: 69% and 74% | Population Mitotic Cells (%) [2]: 44% and 36% | Population Normal (%) [2]: 89% and 87% | Population Pyknosed Nuclei (%) [2]: 17% and 21% | Population Tubulin-Different-Phenotype (%) [2]: 49% and 26% | Total Cell Count [2]: 374 and 325 | Population Apoptotic (%) [3]: 26% and 41% | Population Fragmented Nuclei (%) [3]: 11% and 7% | Population Healthy Nuclei (%) [3]: 78% and 79% | Population Hoechst High Intensity Objects (%) [3]: 4% and 6% | Population Membrane Permeable-Phenotype (%) [3]: 0% | Population Mitochondria Different-Phenotype (%) [3]: 21% and 38% | Population Mitotic Cells (%) [3]: 73% and 58% | Population Normal (%) [3]: 95% and 93% | Population Pyknosed Nuclei (%) [3]: 10% and 13% | Population Tubulin-Different-Phenotype (%) [3]: 15% and 17% | Total Cell Count [3]: 538 and 331 | Population Apoptotic (%) [4]: 39% and 50% | Population Fragmented Nuclei (%) [4]: 5% and 6% | Population Healthy Nuclei (%) [4]: 80% and 77% | Population Hoechst High Intensity Objects (%) [4]: 7% and 14% | Population Membrane Permeable-Phenotype (%) [4]: 0% | Population Mitochondria Different-Phenotype (%) [4]: 61% and 56% | Population Mitotic Cells (%) [4]: 60% and 50% | Population Normal (%) [4]: 92% and 85% | Population Pyknosed Nuclei (%) [4]: 14% and 15% | Population Tubulin-Different-Phenotype (%) [4]: 38% and 22% | Total Cell Count [4]: 447 and 354 | Population Apoptotic (%) [5]: 17% and 37% | Population Fragmented Nuclei (%) [5]: 12% and 9% | Population Healthy Nuclei (%) [5]: 80% and 79% | Population Hoechst High Intensity Objects (%) [5]: 3% and 5% | Population Membrane Permeable-Phenotype (%) [5]: 2% and 0% | Population Mitochondria Different-Phenotype (%) [5]: 17% and 23% | Population Mitotic Cells (%) [5]: 82% and 62% | Population Normal (%) [5]: 96% and 94% | Population Pyknosed Nuclei (%) [5]: 7% and 10% | Population Tubulin-Different-Phenotype (%) [5]: 13% and 9% | Total Cell Count [5]: 897 and 476 | Population Apoptotic (%) [6]: 41% and 58% | Population Fragmented Nuclei (%) [6]: 10% and 16% | Population Healthy Nuclei (%) [6]: 79% and 72% | Population Hoechst High Intensity Objects (%) [6]: 8% and 17% | Population Membrane Permeable-Phenotype (%) [6]: 1% and 0% | Population Mitochondria Different-Phenotype (%) [6]: 36% | Population Mitotic Cells (%) [6]: 58% and 41% | Population Normal (%) [6]: 91% and 82% | Population Pyknosed Nuclei (%) [6]: 10% and 11% | Population Tubulin-Different-Phenotype (%) [6]: 18% and 13% | Total Cell Count [6]: 595 and 504

Cc1sc2c(c1C)C(c1ccc(Cl)cc1)=N[C@H](CC(=O)OC(C)(C)C)c1nnc(C)n1-2
Population Apoptotic (%) [1]: 40% and 44% | Population Fragmented Nuclei (%) [1]: 8% and 6% | Population Healthy Nuclei (%) [1]: 80% and 76% | Population Hoechst High Intensity Objects (%) [1]: 8% and 9% | Population Membrane Permeable-Phenotype (%) [1]: 0% | Population Mitochondria Different-Phenotype (%) [1]: 49% and 65% | Population Mitotic Cells (%) [1]: 60% and 55% | Population Normal (%) [1]: 91% and 90% | Population Pyknosed Nuclei (%) [1]: 10% and 17% | Population Tubulin-Different-Phenotype (%) [1]: 32% and 26% | Total Cell Count [1]: 478 and 333 | Population Apoptotic (%) [2]: 41% and 66% | Population Fragmented Nuclei (%) [2]: 7% and 5% | Population Healthy Nuclei (%) [2]: 76% and 72% | Population Hoechst High Intensity Objects (%) [2]: 7% and 10% | Population Membrane Permeable-Phenotype (%) [2]: 0% | Population Mitochondria Different-Phenotype (%) [2]: 74% and 90% | Population Mitotic Cells (%) [2]: 58% and 33% | Population Normal (%) [2]: 92% and 89% | Population Pyknosed Nuclei (%) [2]: 15% and 21% | Population Tubulin-Different-Phenotype (%) [2]: 67% and 70% | Total Cell Count [2]: 395 and 303 | Population Apoptotic (%) [3]: 32% | Population Fragmented Nuclei (%) [3]: 10% | Population Healthy Nuclei (%) [3]: 76% and 82% | Population Hoechst High Intensity Objects (%) [3]: 5% and 6% | Population Membrane Permeable-Phenotype (%) [3]: 0% | Population Mitochondria Different-Phenotype (%) [3]: 29% and 43% | Population Mitotic Cells (%) [3]: 68% and 67% | Population Normal (%) [3]: 94% and 93% | Population Pyknosed Nuclei (%) [3]: 13% and 6% | Population Tubulin-Different-Phenotype (%) [3]: 19% and 11% | Total Cell Count [3]: 609 and 479 | Population Apoptotic (%) [4]: 41% and 49% | Population Fragmented Nuclei (%) [4]: 8% and 3% | Population Healthy Nuclei (%) [4]: 68% and 76% | Population Hoechst High Intensity Objects (%) [4]: 4% and 6% | Population Membrane Permeable-Phenotype (%) [4]: 0% and 1% | Population Mitochondria Different-Phenotype (%) [4]: 64% and 76% | Population Mitotic Cells (%) [4]: 58% and 50% | Population Normal (%) [4]: 95% and 93% | Population Pyknosed Nuclei (%) [4]: 23% and 19% | Population Tubulin-Different-Phenotype (%) [4]: 46% and 47% | Total Cell Count [4]: 468 and 378 | Population Apoptotic (%) [5]: 18% and 30% | Population Fragmented Nuclei (%) [5]: 11% and 14% | Population Healthy Nuclei (%) [5]: 80% and 79% | Population Hoechst High Intensity Objects (%) [5]: 3% and 4% | Population Membrane Permeable-Phenotype (%) [5]: 1% and 0% | Population Mitochondria Different-Phenotype (%) [5]: 16% and 21% | Population Mitotic Cells (%) [5]: 81% and 69% | Population Normal (%) [5]: 96% and 95% | Population Pyknosed Nuclei (%) [5]: 7% and 5% | Population Tubulin-Different-Phenotype (%) [5]: 10% and 12% | Total Cell Count [5]: 1012 and 685 | Population Apoptotic (%) [6]: 31% and 55% | Population Fragmented Nuclei (%) [6]: 9% and 8% | Population Healthy Nuclei (%) [6]: 73% and 76% | Population Hoechst High Intensity Objects (%) [6]: 3% and 5% | Population Membrane Permeable-Phenotype (%) [6]: 0% | Population Mitochondria Different-Phenotype (%) [6]: 47% and 66% | Population Mitotic Cells (%) [6]: 68% and 44% | Population Normal (%) [6]: 96% and 94% | Population Pyknosed Nuclei (%) [6]: 16% and 15% | Population Tubulin-Different-Phenotype (%) [6]: 19% and 28% | Total Cell Count [6]: 641 and 525
